This is an account of results in ChEMBL document CHEMBL4118021, “Studies of TAK1-centered polypharmacology with novel covalent TAK1 inhibitors” (Bioorg Med Chem, 2017).

The source made the active and inactive calls. No cut-off for these calls is given here.

In assay [1] the target is T-complex protein 1 subunit epsilon (Homo sapiens) (UniProt P48643). The assay can be described thus: Binding affinity to CCT5 in human NCI-H23 cells at 1 uM by mass spectrometry based pull down assay. It is filed as cell-based.
Assay [2] concerns the target Actin-related protein 2/3 complex subunit 2 (Homo sapiens) (UniProt O15144). Briefly: Binding affinity to ARPC2 in human NCI-H23 cells at 1 uM by mass spectrometry based pull down assay. The class given is cell-based.
The target of assay [3] is LIM domain kinase 1 (Homo sapiens) (UniProt P53667). Briefly: Binding affinity to LIMK1 in human NCI-H23 cells at 1 uM by mass spectrometry based pull down assay. The class given is cell-based.
LIM domain kinase 1 (Homo sapiens), sequence (P53667 whole entry, looked up, the tested form may be a part): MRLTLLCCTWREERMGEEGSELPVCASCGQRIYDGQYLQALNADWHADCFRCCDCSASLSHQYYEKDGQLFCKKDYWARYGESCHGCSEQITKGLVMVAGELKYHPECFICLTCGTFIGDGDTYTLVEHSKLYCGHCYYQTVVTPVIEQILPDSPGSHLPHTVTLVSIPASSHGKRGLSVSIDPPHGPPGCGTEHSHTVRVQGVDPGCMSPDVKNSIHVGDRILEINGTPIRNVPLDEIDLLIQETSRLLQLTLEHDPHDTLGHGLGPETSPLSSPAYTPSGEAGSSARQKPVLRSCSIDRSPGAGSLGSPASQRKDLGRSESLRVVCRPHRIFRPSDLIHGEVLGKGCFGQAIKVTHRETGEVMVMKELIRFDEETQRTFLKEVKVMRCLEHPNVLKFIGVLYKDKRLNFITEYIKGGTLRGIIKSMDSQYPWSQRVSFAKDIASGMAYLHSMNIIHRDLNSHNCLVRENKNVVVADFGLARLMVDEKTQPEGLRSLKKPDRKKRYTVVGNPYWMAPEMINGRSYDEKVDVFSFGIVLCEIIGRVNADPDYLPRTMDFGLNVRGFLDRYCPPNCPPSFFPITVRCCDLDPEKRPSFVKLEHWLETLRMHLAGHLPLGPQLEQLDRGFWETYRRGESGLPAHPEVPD
The target of assay [4] is Protein LSM12 (Homo sapiens) (UniProt Q3MHD2). The assay can be described thus: Binding affinity to LSM12 in human NCI-H23 cells at 1 uM by mass spectrometry based pull down assay. It is filed as cell-based.
Protein LSM12 (Homo sapiens), sequence (Q3MHD2 whole entry): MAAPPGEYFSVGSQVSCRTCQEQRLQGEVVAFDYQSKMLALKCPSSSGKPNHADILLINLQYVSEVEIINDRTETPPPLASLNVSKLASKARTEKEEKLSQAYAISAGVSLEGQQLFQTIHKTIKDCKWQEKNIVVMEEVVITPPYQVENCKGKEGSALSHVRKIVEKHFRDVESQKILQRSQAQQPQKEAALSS
The target of assay [5] is Phospholipid hydroperoxide glutathione peroxidase GPX4 (Homo sapiens) (UniProt P36969). Briefly: Binding affinity to GPX4 in human NCI-H23 cells at 1 uM by mass spectrometry based pull down assay. The class given is cell-based.
Phospholipid hydroperoxide glutathione peroxidase GPX4 (Homo sapiens), sequence (P36969 whole entry): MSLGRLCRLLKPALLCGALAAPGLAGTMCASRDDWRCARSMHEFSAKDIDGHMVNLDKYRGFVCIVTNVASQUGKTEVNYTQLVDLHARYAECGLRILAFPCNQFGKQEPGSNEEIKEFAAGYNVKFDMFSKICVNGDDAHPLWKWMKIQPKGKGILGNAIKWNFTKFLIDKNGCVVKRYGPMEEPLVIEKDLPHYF
In assay [6] the target is E3 ubiquitin-protein ligase UBR4 (Homo sapiens) (UniProt Q5T4S7). Briefly: Binding affinity to UBR4 in human NCI-H23 cells at 1 uM by mass spectrometry based pull down assay. It is filed as cell-based.
The target in assay [7] is Proteasome Macropain subunit MB1 (Homo sapiens) (UniProt P28074). Briefly: Binding affinity to PSMB5 in human NCI-H23 cells at 1 uM by mass spectrometry based pull down assay. The class given is cell-based.
Proteasome Macropain subunit MB1 (Homo sapiens), sequence (P28074 whole entry): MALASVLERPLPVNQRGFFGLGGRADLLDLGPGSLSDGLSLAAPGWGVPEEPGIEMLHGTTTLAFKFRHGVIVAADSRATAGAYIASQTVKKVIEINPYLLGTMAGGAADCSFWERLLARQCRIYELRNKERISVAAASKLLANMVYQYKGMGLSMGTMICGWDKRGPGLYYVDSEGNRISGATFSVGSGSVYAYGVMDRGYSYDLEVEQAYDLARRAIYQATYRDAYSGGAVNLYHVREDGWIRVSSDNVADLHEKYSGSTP
The target of assay [8] is Ubiquitin-like modifier-activating enzyme 1 (Homo sapiens) (UniProt P22314). Briefly: Binding affinity to UBA1 in human NCI-H23 cells at 1 uM by mass spectrometry based pull down assay. The class given is cell-based.
The target of assay [9] is AP2-associated protein kinase 1 (Homo sapiens) (UniProt Q2M2I8). Briefly: Binding affinity to AAK1 in human NCI-H23 cells at 1 uM by mass spectrometry based pull down assay. The class given is cell-based. An outline of the steps:
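NCI-H23 or NCI-H358 cells were grown and lysed. Lysates were incubated overnight at 4 °C with 1 μM biotinylated covalent probe or DMSO, then pulled down on streptavidin beads. Proteins were run on polyacrylamide gels and stained with Coomassie. Bands were excised, digested and identified by mass spectrometry.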

In assay [10] the target is T-complex protein 1 subunit theta (Homo sapiens) (UniProt P50990). The assay can be described thus: Binding affinity to CCT8 in human NCI-H23 cells at 1 uM by mass spectrometry based pull down assay. It is filed as cell-based.
T-complex protein 1 subunit theta (Homo sapiens), sequence (P50990 whole entry, one chain of several): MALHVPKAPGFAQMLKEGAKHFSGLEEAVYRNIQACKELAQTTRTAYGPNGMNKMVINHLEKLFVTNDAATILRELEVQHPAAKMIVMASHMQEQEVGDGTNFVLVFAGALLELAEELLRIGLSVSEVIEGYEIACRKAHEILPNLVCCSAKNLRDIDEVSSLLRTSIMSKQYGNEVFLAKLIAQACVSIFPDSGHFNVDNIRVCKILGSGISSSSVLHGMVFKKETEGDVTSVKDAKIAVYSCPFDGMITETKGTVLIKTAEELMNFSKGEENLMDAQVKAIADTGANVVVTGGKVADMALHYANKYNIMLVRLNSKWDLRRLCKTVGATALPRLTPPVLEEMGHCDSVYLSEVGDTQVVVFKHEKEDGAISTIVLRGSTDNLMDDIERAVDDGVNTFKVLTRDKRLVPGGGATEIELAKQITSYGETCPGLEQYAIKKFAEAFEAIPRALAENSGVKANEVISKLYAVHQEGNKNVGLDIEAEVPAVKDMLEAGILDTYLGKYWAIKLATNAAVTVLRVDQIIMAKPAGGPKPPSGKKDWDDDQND
The target of assay [11] is TGF-beta-activated kinase 1 and MAP3K7-binding protein 2 (Homo sapiens) (UniProt Q9NYJ8). Briefly: Binding affinity to TAB2 in human NCI-H23 cells at 1 uM by mass spectrometry based pull down assay. The class given is cell-based.
TGF-beta-activated kinase 1 and MAP3K7-binding protein 2 (Homo sapiens), sequence (Q9NYJ8 whole entry): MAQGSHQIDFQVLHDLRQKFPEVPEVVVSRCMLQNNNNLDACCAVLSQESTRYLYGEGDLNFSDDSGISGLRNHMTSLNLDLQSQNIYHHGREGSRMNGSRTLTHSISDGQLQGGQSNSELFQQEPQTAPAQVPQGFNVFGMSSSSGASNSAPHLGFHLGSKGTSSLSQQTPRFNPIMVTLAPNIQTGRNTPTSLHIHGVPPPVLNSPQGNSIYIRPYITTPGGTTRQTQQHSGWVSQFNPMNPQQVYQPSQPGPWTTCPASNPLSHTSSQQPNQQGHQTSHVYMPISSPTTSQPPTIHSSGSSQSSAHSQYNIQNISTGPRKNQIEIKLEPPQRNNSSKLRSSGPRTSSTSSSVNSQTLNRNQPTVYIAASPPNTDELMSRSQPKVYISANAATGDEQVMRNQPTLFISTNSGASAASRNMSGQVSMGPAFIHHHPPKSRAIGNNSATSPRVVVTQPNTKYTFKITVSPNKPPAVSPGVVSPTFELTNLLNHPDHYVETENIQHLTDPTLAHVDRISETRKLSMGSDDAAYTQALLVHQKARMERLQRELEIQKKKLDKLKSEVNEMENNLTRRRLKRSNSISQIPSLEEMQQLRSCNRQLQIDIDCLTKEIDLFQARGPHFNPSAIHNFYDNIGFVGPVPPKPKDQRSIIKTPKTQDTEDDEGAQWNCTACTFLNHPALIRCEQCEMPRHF
The target of assay [12] is Cyclin-dependent kinase 4 (Homo sapiens) (UniProt P11802). The assay can be described thus: Binding affinity to CDK4 in human NCI-H23 cells at 1 uM by mass spectrometry based pull down assay. The class given is cell-based.
Assay [13] deals with 80S Ribosome (Homo sapiens) (UniProt P08865+P42677+P62753+P15880+P23396+P61247+P62701+P22090+P46782+P62081+P62241+P46781+P46783+P62280+P25398+P62277+P62263+P62841+P62244+P62249+P08708+P62269+P39019+P60866+P63220+P62266+P62847+P62851+P62854+P62979+P62857+P62273+P62861+P39023+P36578+P46777+Q02878+P18124+P62424+P62917+P32969+P27635+P62906+P62913+P30050+P26373+P40429+P50914+P61313+P18621+Q07020+Q02543+P84098+P46778+P35268+P62829+P62750+P83731+P61254+P61353+P46776+P46779+P47914+P62888+P62899+P62910+P49207+P42766+P18077+Q9Y3U8+P83881+P61927+P61513+P63173+P62891+P62945+P05388+P05386). The assay can be described thus: Binding affinity to RPL27 in human NCI-H358 cells at 1 uM by mass spectrometry based pull down assay. It is filed as cell-based.

Assay [14] addresses Tyrosine-protein kinase Yes (Homo sapiens) (UniProt P07947). The assay can be described thus: Binding affinity to YES1 in human NCI-H358 cells at 1 uM by mass spectrometry based pull down assay. The class given is cell-based.
In assay [15] the target is Glutamate--cysteine ligase regulatory subunit (Homo sapiens) (UniProt P48507). Briefly: Binding affinity to GCLM in human NCI-H358 cells at 1 uM by mass spectrometry based pull down assay. The class given is cell-based.
Assay [16] has as its target T1, Dual specificity mitogen-activated protein kinase kinase 7 (Homo sapiens) (UniProt O14733).
T1 sequence (whole entry): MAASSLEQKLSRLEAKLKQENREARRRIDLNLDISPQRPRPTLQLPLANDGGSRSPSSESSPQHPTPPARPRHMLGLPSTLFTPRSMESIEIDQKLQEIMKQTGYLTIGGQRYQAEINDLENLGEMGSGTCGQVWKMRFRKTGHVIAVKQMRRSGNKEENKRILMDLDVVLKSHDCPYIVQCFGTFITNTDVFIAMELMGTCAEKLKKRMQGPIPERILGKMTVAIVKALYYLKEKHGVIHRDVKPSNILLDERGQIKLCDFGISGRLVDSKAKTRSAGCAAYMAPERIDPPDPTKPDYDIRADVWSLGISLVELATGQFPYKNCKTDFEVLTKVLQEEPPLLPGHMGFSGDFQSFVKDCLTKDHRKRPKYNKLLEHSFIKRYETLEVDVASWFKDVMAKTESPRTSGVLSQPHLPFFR
The assay can be described thus: Binding affinity to MAP2K7 in human NCI-H358 cells at 1 uM by mass spectrometry based pull down assay. It is filed as cell-based.

Assay [17] has as its target Transforming growth factor-beta-induced protein ig-h3 (Homo sapiens) (UniProt Q15582). Briefly: Binding affinity to TGFBI in human NCI-H358 cells at 1 uM by mass spectrometry based pull down assay. It is filed as cell-based.
For assay [18], the target named is Bifunctional phosphoribosylaminoimidazole carboxylase/phosphoribosylaminoimidazole succinocarboxamide synthetase (Homo sapiens) (UniProt P22234). The assay can be described thus: Binding affinity to PAICS in human NCI-H358 cells at 1 uM by mass spectrometry based pull down assay. It is filed as cell-based.
Bifunctional phosphoribosylaminoimidazole carboxylase/phosphoribosylaminoimidazole succinocarboxamide synthetase (Homo sapiens), sequence (P22234 whole entry): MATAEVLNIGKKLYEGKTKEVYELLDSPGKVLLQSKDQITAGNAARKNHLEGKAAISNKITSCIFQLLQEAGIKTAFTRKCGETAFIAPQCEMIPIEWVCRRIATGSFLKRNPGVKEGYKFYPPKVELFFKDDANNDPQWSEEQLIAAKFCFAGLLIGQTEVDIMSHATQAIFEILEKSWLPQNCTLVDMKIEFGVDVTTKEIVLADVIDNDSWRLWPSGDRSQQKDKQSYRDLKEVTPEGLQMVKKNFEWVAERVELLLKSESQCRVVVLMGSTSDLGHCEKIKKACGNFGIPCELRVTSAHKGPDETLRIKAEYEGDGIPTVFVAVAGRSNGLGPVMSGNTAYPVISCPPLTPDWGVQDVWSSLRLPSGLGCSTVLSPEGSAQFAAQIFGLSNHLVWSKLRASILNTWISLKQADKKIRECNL
Assay [19] concerns the target Heterogeneous nuclear ribonucleoprotein Q (Homo sapiens) (UniProt O60506). The assay can be described thus: Binding affinity to SYNCRIP in human NCI-H358 cells at 1 uM by mass spectrometry based pull down assay. It is filed as cell-based.
Assay [20] concerns the target Phosphatidylinositol 5-phosphate 4-kinase type-2 gamma (Homo sapiens) (UniProt Q8TBX8). The assay can be described thus: Inhibition of PIP4K2C in human SKCO1 cells at 1 uM after 4 hrs using biotin labeled TLVIKEVSSEDIADMHSNLSNYHQYIVK probe by mass-spectrometric analysis relative to control. The class given is cell-based.
The target of assay [21] is Dual specificity mitogen-activated protein kinase kinase 2 (Homo sapiens) (UniProt P36507). The assay can be described thus: Inhibition of full length human MEK2 (1 to 400 residues) expressed in mammalian expression system assessed as enzyme activity at 10 uM by KINOMEScan assay relative to control. Also noted: scale not given: the % may be the effect or the level left. An outline of the steps: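 In vitro ATP-site competition binding assay (KinomeScan) across a panel of 456 kinases. Compound was tested at 1 and 10 μM. The read-out is the binding inhibition score relative to control.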

Tyrosine-protein kinase Yes (Homo sapiens), sequence (P07947 2-543 limits assumed): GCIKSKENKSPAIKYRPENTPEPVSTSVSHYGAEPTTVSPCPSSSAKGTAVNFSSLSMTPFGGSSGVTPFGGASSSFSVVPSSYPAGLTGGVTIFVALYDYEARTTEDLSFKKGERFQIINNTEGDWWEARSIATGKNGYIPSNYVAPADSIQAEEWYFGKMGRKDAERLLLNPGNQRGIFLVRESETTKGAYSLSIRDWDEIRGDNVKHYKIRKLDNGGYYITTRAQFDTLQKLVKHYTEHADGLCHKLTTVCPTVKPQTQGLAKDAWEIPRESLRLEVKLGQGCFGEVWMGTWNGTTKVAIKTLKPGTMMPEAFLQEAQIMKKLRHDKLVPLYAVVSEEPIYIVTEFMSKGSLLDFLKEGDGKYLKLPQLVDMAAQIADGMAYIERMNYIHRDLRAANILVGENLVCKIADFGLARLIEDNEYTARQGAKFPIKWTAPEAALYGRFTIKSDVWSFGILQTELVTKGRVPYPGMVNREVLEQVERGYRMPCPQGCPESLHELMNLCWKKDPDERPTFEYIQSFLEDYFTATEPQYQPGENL
Heterogeneous nuclear ribonucleoprotein Q (Homo sapiens), sequence (O60506 whole entry): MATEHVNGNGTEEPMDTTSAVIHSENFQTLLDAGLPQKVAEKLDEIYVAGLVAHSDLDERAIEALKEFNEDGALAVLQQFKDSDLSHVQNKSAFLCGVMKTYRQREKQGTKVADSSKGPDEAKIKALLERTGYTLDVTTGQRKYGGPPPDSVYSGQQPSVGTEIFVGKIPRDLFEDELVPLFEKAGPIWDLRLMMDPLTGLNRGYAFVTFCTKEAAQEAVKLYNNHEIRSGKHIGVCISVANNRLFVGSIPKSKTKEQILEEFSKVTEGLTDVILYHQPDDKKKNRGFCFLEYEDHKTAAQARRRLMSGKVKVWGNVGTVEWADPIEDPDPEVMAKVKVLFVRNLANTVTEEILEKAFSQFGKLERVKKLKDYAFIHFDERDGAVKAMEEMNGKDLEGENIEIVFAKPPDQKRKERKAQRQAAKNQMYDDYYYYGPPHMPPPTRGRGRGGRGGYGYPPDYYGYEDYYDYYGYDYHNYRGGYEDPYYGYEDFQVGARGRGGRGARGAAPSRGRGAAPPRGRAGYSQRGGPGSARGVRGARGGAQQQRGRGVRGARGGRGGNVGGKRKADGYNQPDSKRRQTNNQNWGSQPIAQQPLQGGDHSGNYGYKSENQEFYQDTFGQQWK
Transforming growth factor-beta-induced protein ig-h3 (Homo sapiens), sequence (Q15582 whole entry): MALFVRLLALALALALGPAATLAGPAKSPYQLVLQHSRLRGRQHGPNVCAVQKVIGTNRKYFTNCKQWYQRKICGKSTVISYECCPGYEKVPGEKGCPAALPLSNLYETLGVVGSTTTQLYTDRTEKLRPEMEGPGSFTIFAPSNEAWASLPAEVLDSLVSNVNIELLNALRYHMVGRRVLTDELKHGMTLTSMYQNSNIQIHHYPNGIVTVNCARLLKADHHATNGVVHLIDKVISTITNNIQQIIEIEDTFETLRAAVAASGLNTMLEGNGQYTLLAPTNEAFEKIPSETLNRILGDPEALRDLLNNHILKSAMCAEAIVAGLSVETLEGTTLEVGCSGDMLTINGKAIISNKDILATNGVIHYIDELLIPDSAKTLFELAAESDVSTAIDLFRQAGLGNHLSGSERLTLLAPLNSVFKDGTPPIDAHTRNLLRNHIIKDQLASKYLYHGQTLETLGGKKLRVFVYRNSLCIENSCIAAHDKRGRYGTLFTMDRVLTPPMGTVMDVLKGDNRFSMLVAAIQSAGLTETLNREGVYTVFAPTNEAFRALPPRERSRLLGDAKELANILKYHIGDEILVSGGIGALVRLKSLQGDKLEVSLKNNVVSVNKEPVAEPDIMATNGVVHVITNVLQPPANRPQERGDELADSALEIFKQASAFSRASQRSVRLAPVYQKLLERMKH

As for `C=CC(=O)Nc1ccccc1Nc1nc(Nc2ccc(N3CCN(CCOCCOCCOCCNC(=O)CCCC[C@@H]4SC[C@@H]5NC(=O)N[C@@H]54)CC3)cc2)ncc1Cl`, the outcome in assay [1], in assay [2], in assay [3], in assay [4], in assay [5] and in assay [6] was Active. The result in assay [7], in assay [8], in [9], in assay [10], in assay [11] and in [12] was Active. In addition, the outcome in assay [13], in [14], in [15], in assay [16], in assay [17] and in assay [18] was Active. In assay [19], the result was Active.
A word on the inhibition: it is the drop in the measured response relative to a control, in per cent. Consider `COc1cc(O)c2c(c1)/C=C/C[C@H](O)[C@H](O)C(=O)/C=C\C[C@H](C)OC2=O`, for which, in assay [20], the inhibition stood at 16.8%. Moreover, the Activity in [21] came to 0.05%.
